Assay [1] concerns human alveolar adenocarcinoma A549. In words: Cell viability assay. Format: cell-based. The settings on record: A549, 72 h, read-out: IC50 A549, dark.
Another assay relates to murine melanoma B16-F10. In words: Cell viability assay. It counts as cell-based. The settings on record: read-out: IC50 B16-F10, dark.
The test system of assay [2] is human colon adenocarcinoma Caco-2. In words: Cell viability assay. Format: cell-based. The settings on record: Caco-2, 72 h, read-out: IC50 Caco-2, dark.
The test system of assay [3] is human colorectal adenocarcinoma HT-29. The assay can be described thus: Cell viability assay. It counts as cell-based. As to conditions: read-out: IC50 HT-29, dark.
Assay [4] has as its system triple negative human breast adenocarcinoma MDA-MB-231. In words: Cell viability assay. Format: cell-based. As to conditions: MDA-MB-231, 72 h, read-out: IC50 MDA-MB-231, dark.
Another assay has as its system A549 cells. In words: Quantification of cellular uptake by LC-MS/MS. It counts as cell-based, human. The method, boiled down:
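A549 cells (1.2 × 10⁵/well) adhered overnight, then received 3 μM test compound. Medium was removed immediately or after 1, 3, 6, 12 or 24 h in the dark at 37 °C/5% CO₂. Cells were washed with PBS/1.5% DMSO, scraped into acetonitrile, sonicated and centrifuged. Extracts were quantified by LC-MS/MS against external standards (0.02–0.25 μM in A549 extract). Per-cell concentration assumed 1.7 pL cell volume; n = 4, mean ± SEM.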

Where two headings read alike, the source gives them in different places.

What is called IC50 is the midpoint of a concentration-inhibition curve.

Turning to `c1ccc(-c2ccccn2)nc1` [bipy, 2,2′-bipyridine], the IC50 in assay [1] was more than 100 µM; in the assay with murine melanoma B16-F10 (Mus musculus, B16-F10, 72 h) it was more than 100 µM; in assay [2], more than 100 µM; in assay [3] (Homo sapiens, HT-29, 72 h), more than 100 µM; in assay [4], 37.5 ± 0.14 µM.

With `N.N.[Cl][Pt][Cl]` [Cisplatin, cisplatin], the IC50 in the assay on murine melanoma B16-F10 (dark, 72 h, WST-1, mean ± SEM) is 7.7 ± 0.2 µM; in assay [3] (dark, 72 h, WST-1, mean ± SEM), more than 100 µM.

Take `Cc1cc(-c2ccccc2)c2ccc3c(-c4ccccc4)cc(C)nc3c2n1` [BC, bathocuproine]: the IC50 was more than 100 µM in assay [1]; more than 100 µM in the assay with murine melanoma B16-F10 (Mus musculus, B16-F10, 72 h); more than 100 µM in assay [2]; more than 100 µM in assay [3] (Homo sapiens, HT-29, 72 h); more than 100 µM in assay [4]. Also, in the assay with A549 cells (3 μM, A549, assuming average cell volume of 1.7 pL and homogeneous distribution), the “maximum cellular concentration per cell” value was 2000 μM per cell. Also, in the assay on A549 cells (A549, 3 μM), the “time at which cellular uptake was optimal / plateaued” value was determined as 3 h.

For the origin of these results see publication PMC9064604 (RSC Advances, 2019).
